# Results as given in publication PMC3992281 (Journal of neurochemistry, 2013).
# How the values were obtained:
# Assay type in all cases: cell-based, rat
# [1] = system: nicotinic cholinergic-stimulated catecholamine release in PC12 cells; experiment: Nicotine-stimulated norepinephrine secretion from PC12 cells
# How it was run: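 PC12 cells were washed, then stimulated with nicotine (60 µM) in secretion medium in the presence of graded concentrations of the CHGB-derived test peptide. Maximal effect was taken at 10 µM peptide. Human CHGA[352–372] served as the positive control. Norepinephrine release was measured and each experiment was repeated 3 times.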
# [2] = system: nicotine-triggered uptake of 45Ca2+ in PC12 cells; experiment: Nicotinic cholinergic signal transduction: 45Ca2+ uptake; settings: nicotine 60 µM, 45Ca2+ 2 µCi/ml, 5 minutes
# How it was run: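 PC12 cells were plated on poly-L-lysine-coated dishes 2 days ahead and rinsed every 15 min for 1 h at 37°C in secretion buffer (150 mM NaCl, 5 mM KCl, 2 mM CaCl2, 10 mM Hepes, pH 7.4). Cells were exposed to ⁴⁵Ca²⁺ with drugs in Ca²⁺-free buffer for 5 min at room temperature. Uptake was stopped with ice-cold 1 mM LaCl3, followed by lysis and scintillation counting (cpm/well). Results are mean ± SEM.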
# [3] = system: membrane depolarization-stimulated catecholamine release in PC12 cells; experiment: KCl; settings: KCl 55 mM, CHGB full-length or plasmin-digested, repeated 3 times
# How it was run: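 Rat PC12 cells (passage 10–25) grown in high-glucose DMEM with 10% horse serum and 5% FBS at 37°C in 6% CO2. After washing, cells were stimulated with KCl (55 mM) in secretion medium, with recombinant human CHGB (3.0 µM), either full-length or pre-digested with plasmin (10 µM CHGB, 2 µM plasmin, Tris-Cl pH 8.0, 150 mM NaCl, 1 hr). Three experiments.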
molecule,measurement,setting,value
catestatin,"efficacy (maximal effect), inhibition of nicotinic cholinergic secretion","[1]; nicotine 60 µM, at 10 µM peptide",~ 100%
same,IC50,"[1]; read-out: potency (IC50) to inhibit nicotinic cholinergic-stimulated catecholamine secretion, nicotine 60 µM, repeated 3 times",450 nM
same,inhibition of nicotine-stimulated uptake of 45Ca2+,[2],~ 82%
"CHGB: purified human recombinant mature CHGB (657 residues) with carboxy-terminal … tag, expressed in E. coli (protein, UniProt P05060 21-677, looked up, C-terminal tag) Secretogranin-1: MPVDNRNHNEGMVTRCIIEVLSNALSKSSAPPITPECRQVLKTSRKDVKDKETTENENTKFEVRLLRDPADASEAHESSSRGEAGAPGEEDIQGPTKADTEKWAEGGGHSRERADEPQWSLYPSDSQVSEEVKTRHSEKSQREDEEEEEGENYQKGERGEDSSEEKHLEEPGETQNAFLNERKQASAIKKEELVARSETHAAGHSQEKTHSREKSSQESGEETGSQENHPQESKGQPRSQEESEEGEEDATSEVDKRRTRPRHHHGRSRPDRSSQGGSLPSEEKGHPQEESEESNVSMASLGEKRDHHSTHYRASEEEPEYGEEIKGYPGVQAPEDLEWERYRGRGSEEYRAPRPQSEESWDEEDKRNYPSLELDKMAHGYGEESEEERGLEPGKGRHHRGRGGEPRAYFMSDTREEKRFLGEGHHRVQENQMDKARRHPQGAWKELDRNYLNYGEEGAPGKWQQQGDLQDTKENREEARFQDKQYSSHHTAEKRKRLGELFNPYYDPLQWKSSHFERRDNMNDNFLEGEEENELTLNEKNFFPEYNYDWWEKKPFSEDVNWGYEKRNLARVPKLDLKRQYDRVAQLDQLLHYRKKSAEFPDFYDSEEPVSTHQEAENEKDRADQTVLTEDEKKELENLAAMDLELQKIAEKFSQRG",reduction of membrane depolarization-stimulated catecholamine release,[3],~ 23%
